Scp1 inh: Scp-1 phosphatase inhibitors, primary screen, biochemical, colorimetric, uHTS | inhibition, % at 20 µM | actives 0.88% (n = 340,000) | Carboxy-terminal domain RNA polymerase II polypeptide A small phosphatase 1 (Homo … | Recombinant Scp1, phosphopeptide, malachite green phosphate absorbance;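 active means inhibition above about 50% at 20 µM, limit read from the data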
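System: SCP-1 catalytic domain; Reagent: Phospho 17-mer peptide substrate; Doses: one concentration, 20 µM, with 1.0% DMSO; Incubation: 45 min room-temperature reaction, 5 min colour, 30 min stabiliser; Signal: Phosphate-binding colour reagent, absorbance read at 630 nm.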
Rpn11 inh: Rpn11 (PSMD14) deubiquitinase inhibitors, primary screen, biochemical, fluorescence polarization, uHTS; human 26S proteasome, Ub4-pepOG fluorescence polarization; 20S core pre-blocked with epoxomicin; 26S proteasome non-ATPase regulatory subunit 14 (Homo sapiens), O00487; actives 0.59% (n = 360,000); AID 588493, 2011; inhibition, % at 20 µM;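 active means inhibition at 20 µM, scaled to each plate's controls, above about 33%, limit read from the data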
STEP block: STEP phosphatase inhibitors, primary screen, biochemical, fluorescence intensity, uHTS. recombinant STEP, OMFP fluorogenic substrate. inhibition, % at 20 µM. actives 0.25% (n = 360,000). Tyrosine-protein phosphatase non-receptor type 5 (Homo sapiens), P54829. AID 588621, 2011;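 active means inhibition at 20 µM, scaled per plate between control wells, above about 37%, limit read from the data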
Target sequence (P54829 whole entry, looked up): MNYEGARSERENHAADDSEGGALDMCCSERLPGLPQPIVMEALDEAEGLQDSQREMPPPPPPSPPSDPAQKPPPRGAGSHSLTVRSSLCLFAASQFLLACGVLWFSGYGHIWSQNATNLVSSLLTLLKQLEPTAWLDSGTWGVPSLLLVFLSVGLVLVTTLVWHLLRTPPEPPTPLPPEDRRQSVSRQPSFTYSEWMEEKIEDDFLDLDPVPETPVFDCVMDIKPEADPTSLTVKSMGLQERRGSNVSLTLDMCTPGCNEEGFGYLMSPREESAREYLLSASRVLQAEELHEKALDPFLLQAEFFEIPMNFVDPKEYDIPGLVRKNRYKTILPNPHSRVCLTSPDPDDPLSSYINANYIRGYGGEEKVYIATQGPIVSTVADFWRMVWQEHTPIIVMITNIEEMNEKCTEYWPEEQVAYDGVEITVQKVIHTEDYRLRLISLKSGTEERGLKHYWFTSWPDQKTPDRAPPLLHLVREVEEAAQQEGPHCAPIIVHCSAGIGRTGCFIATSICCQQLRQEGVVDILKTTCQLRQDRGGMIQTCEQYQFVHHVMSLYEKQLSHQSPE
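System: isolated STEP enzyme; schedule: 20 min enzyme reaction at room temperature, protected from light; medium: Bis-Tris buffer pH 6.0, 2.5 mM DTT, 0.005% Tween 20; signal: fluorescence, 480/540 nm; dosing: single compound dose of 20 µM, 1% DMSO final; also added: OMFP substrate, 25 µM final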
LMPTP block: LMPTP phosphatase inhibitors, primary screen, biochemical, fluorescence intensity, uHTS; Low molecular weight phosphotyrosine protein phosphatase (Homo sapiens), P24666; recombinant LMPTP-A, OMFP fluorogenic substrate; inhibition, % at 20 µM; actives 0.22% (n = 360,000);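 active means compounds that cut the enzyme signal by at least half of the control window in the single-dose screen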
Target sequence (P24666 whole entry, looked up): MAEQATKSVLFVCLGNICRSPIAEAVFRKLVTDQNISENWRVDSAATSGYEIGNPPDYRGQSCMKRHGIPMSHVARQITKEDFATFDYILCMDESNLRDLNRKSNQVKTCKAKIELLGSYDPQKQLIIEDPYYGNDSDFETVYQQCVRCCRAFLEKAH
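material = LMPTP-A | quantity = 0.625 nM enzyme | reagent = OMFP substrate, 400 µM final | buffer or medium = Bis-Tris pH 6.0, DTT, detergent | detection = endpoint fluorescence intensity from OMFP dephosphorylation | dosing = single 20 µM dose | read-out basis = % inhibition relative to no-enzyme and uninhibited control wells | control set = no-enzyme and uninhibited controls | timing = 50 min at room temperature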
DNMT1 block: human DNMT1 methyltransferase inhibitors, primary screen, biochemical, molecular beacon, fluorescence, HinP1I cleavage, uHTS. actives 0.83% (n = 360,000). AID 588458, 2011. inhibition (reported as % activation of signal), % at 10 µM; in the data active means inhibition above about 50%
Scp-1 conf: Scp-1 phosphatase inhibitors, retest, confirmation, biochemical, colorimetric, single concentration; shares compounds with Scp1 inh; recombinant SCP-1 catalytic domain, phosphate release, malachite green absorbance; inhibition, % at 20 µM; actives 61% (n = 2,500);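 active means inhibition of at least 30% at 20 µM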
MG interference: colorimetric readout interference by compounds, confirmation, artefact control for Scp-1 inhibitor project, biochemical, single concentration. shares compounds with Scp1 inh. Colorimetric interference counterscreen, malachite green absorbance 630 nm. apparent inhibition (interference), % at 20 µM. 2,500 tested, under 10 active. AID 540313, 2011;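 active means inhibition of at least 30% at 20 µM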;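 further: compounds added after enzyme reaction finished so only phosphate colour detection is probed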
Scp1 DSF: Scp-1 binding by thermal shift, confirmation, orthogonal assay for Scp-1 inhibitor project, biophysical, differential scanning fluorimetry. shares compounds with Scp1 inh. Recombinant SCP1, Sypro Orange thermal shift Tm. thermal shift relative to vanadate control, % at 40 µM. actives 25% (n = 1,500);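 active means substances whose mean melting-temperature shift, as a percentage of the reference inhibitor's shift, reaches about 5.3%, limit read from the data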
DNMT1 confirm: DNMT1 methyltransferase inhibitor retest, confirmation, biochemical, molecular beacon, fluorescence, single concentration; shares compounds with DNMT1 block; DNMT1 molecular beacon HinP1I cleavage; inhibition, % at 10 µM; actives 8% (n = 2,300);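 active means average inhibition of at least 30% in the single-concentration confirmation test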
Beacon interf: counter-screen for DNMT1 inhibitors: spectral interference; activation (fluorescence interference), % at 10 µM; DNMT1 molecular beacon spectral interference counterscreen, fluorescence 485/520; shares compounds with DNMT1 block; actives 1% (n = 2,300); AID 602387;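 active means activation of at least 30% at 10 µM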;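 further: DNMT1 catalytic domain with a HinP1I cleavage step and a FAM/dabcyl DNA beacon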
Rpn11 inh conf: Rpn11 (PSMD14) deubiquitinase inhibitors, confirmation, biochemical, fluorescence polarization, single concentration; shares compounds with Rpn11 inh; purified human 26S proteasome, Ub4-pepOG fluorescence polarization; proteasome pretreated with epoxomicin; inhibition, % at 20 µM; actives 29% (n = 1,900); AID 602318, 2012
MMP-2 counter: MMP-2 enzyme inhibition, confirmation, counter-screen for RPN11 inhibitor project, biochemical, fluorescence, single concentration; recombinant MMP-2, FRET peptide cleavage fluorescence; inhibition, % at 20 µM; actives 4% (n = 1,900); shares compounds with Rpn11 inh;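 further: human MMP-2 activated beforehand with APMA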
Thrombin inh: bovine thrombin protease inhibition, confirmation, counter-screen for Rpn11 inhibitor project, biochemical, fluorescence polarization, single concentration | bovine thrombin cleavage of Ub4-pepOG | shares compounds with Rpn11 inh | AID 602333, 2012 | actives 13% (n = 1,900) | inhibition, % at 20 µM;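 active means mean inhibition at least 40% at 20 µM, or signal 3 deviations below plate average, so some actives read negative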
STEP conf: STEP phosphatase inhibitor hit confirmation, biochemical, fluorescence intensity, single concentration; shares compounds with STEP block; recombinant STEP, OMFP fluorogenic substrate; inhibition, % at 20 µM; actives 32% (n = 520); AID 623866, 2012; call rule not given here
Of the large screens only hits and unclear results are named; the others gave an inactive call (follow-up assays come after a bar, where shown). Compounds with a hit are over-represented: about 2% of the library has one in this group of screens. Unless noted, no stated cut-off is given here; in the data, active means inhibition above about 40%; inactive means the rest.

CC1(C)CCC[C@]2(C)[C@H]3Cc4cc(O)ccc4O[C@]3(C)CC[C@@H]12	none
COC(=O)C1Sc2[nH]c(=O)sc2C2c3ccccc3OC(=O)C12 (stereo unspecified)	none
O=C(c1ccc2c(c1)OCO2)C1CCCN(C(=O)c2cnn(Cc3ccccc3)c2)C1 (stereo unspecified)	none
CCCCc1cc(=O)oc2c(C)c(OCC(=O)N3CCCC3)ccc12	none
O=C(N/N=C/c1ccc(OC(=O)c2ccc3c(c2)OCO3)cc1)c1cncc(Br)c1	Scp1 inh 94, Rpn11 inh active, STEP block 99, LMPTP block 86, DNMT1 block 117 | Scp-1 conf 86 | MG interference inactive | Scp1 DSF inactive | DNMT1 confirm inactive | Beacon interf inactive | Rpn11 inh conf inactive | MMP-2 counter inactive | Thrombin inh inactive | STEP conf inactive
O=C(Nc1ccc2c(c1)OCCO2)C(C1CC1)n1c(=O)c(-c2cc3ccccc3[nH]2)nc2ccccc21 (stereo unspecified)	none (no result: Scp1 inh, Rpn11 inh, STEP block, DNMT1 block)
O=C(NCSc1ccnc(SCNC(=O)c2ccc(F)cc2)n1)c1ccc(F)cc1	DNMT1 block 52 | DNMT1 confirm inactive | Beacon interf inactive
Cc1ccc(NC(=O)Nc2nnc(-c3ccccc3F)s2)cc1	DNMT1 block 56 | DNMT1 confirm inactive | Beacon interf inactive
Cc1ccc(Cc2c(-c3cccc(Br)c3)nc3ccc(Br)cn23)cc1	none (no result: Scp1 inh)
CCn1c(N)nc2c1c(=O)n(C)c(=O)n2C	none
C=CCn1c(=O)c(C(=O)NC(C)c2ccccc2)c(O)c2ccccc21 (stereo unspecified)	DNMT1 block 84 | DNMT1 confirm inactive | Beacon interf inactive
O=C(N/N=C\c1ccc(OC(=O)c2cccs2)cc1)c1ccc(Cl)cc1	Scp1 inh 96, Rpn11 inh 76, STEP block 94, LMPTP block 94 | Scp-1 conf 81 | MG interference inactive | Scp1 DSF inactive | Rpn11 inh conf inactive | MMP-2 counter inactive | Thrombin inh inactive | STEP conf inactive
Cc1ccc(NS(=O)(=O)c2cccc(C(=O)OCC(=O)NCc3ccco3)c2)cc1	none
CNC(=O)c1cc2c(s1)-c1ccccc1CC2	none
CC1CCc2c(sc3ncn(N)c(=N)c23)C1 (stereo unspecified)	none
CNc1[nH]c(=O)[nH]c(=O)c1N=Nc1cc(Cl)ccc1Cl	Scp1 inh 108, STEP block 48 | Scp-1 conf 73 | MG interference inactive | Scp1 DSF inactive | STEP conf inactive
O=C(N/N=C/c1ccc(Cl)cc1)c1ccc2c(c1)OCO2	Scp1 inh 103, STEP block 93 | Scp-1 conf 91 | MG interference inactive | Scp1 DSF inactive | STEP conf inactive
O=C(N/N=C/c1ccc(Cl)c([N+](=O)[O-])c1)c1ccc2c(c1)OCCO2	Scp1 inh 105, Rpn11 inh 127, STEP block 94, LMPTP block 89, DNMT1 block 80 | Scp-1 conf 78 | MG interference inactive | Scp1 DSF inactive | DNMT1 confirm inactive | Beacon interf inactive | Rpn11 inh conf inactive | MMP-2 counter 54 | Thrombin inh inactive | STEP conf 46
Cc1cc(NC(=O)c2cc(C3CC3)on2)no1	DNMT1 block 56 | DNMT1 confirm inactive | Beacon interf inactive
O=C(N/N=C/c1ccc(F)cc1)c1cc(-c2ccc3c(c2)OCO3)n[nH]1	Scp1 inh 56, STEP block 42 | Scp-1 conf 35 | MG interference inactive | Scp1 DSF inactive | STEP conf 36
COc1ccc(NC(=O)CN(C)C(=O)c2cccc(Oc3ccccc3)c2)cc1	none
C/C=C(\C)C(=O)Nc1cccc(C2=NOC3(C2)C[C@@H](C(N)=O)N(C(=O)c2ccccc2C(=O)c2ccccc2)C3)c1 (stereo partly specified)	none
COc1ccc(Cn2c(-c3ccco3)nc3c(c(=O)c4ccccc4n3C)c2=O)cc1	Scp1 inh 91, Rpn11 inh active, STEP block 80, LMPTP block 69 | Scp-1 conf inactive | MG interference inactive | Rpn11 inh conf inactive | MMP-2 counter inactive | Thrombin inh 42 | STEP conf inactive
